Data: PMC6796967 (Journal of Medicinal Chemistry, 2018)
Residues, ends and D or L forms follow the SMILES beside them.

Tested on: human primary fibroblasts
Test: WST-1 cell viability assay in fibroblasts
Format: cell-based
Conditions: 0.1–20 μM, 24 h treatment; highest concentration
Outline: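 Primary human fibroblasts (GM04390) grown in high-glucose DMEM with 10% heat-inactivated FBS and antibiotics at 3% O2, 5% CO2, 37 °C. Seeded at 100 000 cells/mL, switched to Optimem after 24 h, then given 0.1–20 μM test compound or DMSO at 48 h. After about 24 h, incubated 4 h with 10% WST-1 reagent; absorbance read at 450 nm.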

C[C@H](NC(=O)[C@H](Cc1ccc(O)cc1)NC(=O)[C@H](Cc1ccc(O)cc1)NC(=O)[C@@H]1CCCN1C(=O)[C@@H]1CCCN1C(=O)[C@@H]1CCCN1C(=O)[C@@H]1CCCN1C(=O)[C@H](CCCNC(=N)N)NC(=O)[C@H](CCCNC(=N)N)NC(=O)[C@@H](N)CCCNC(=N)N)C(=O)O [Compound 2, RRR-PPPP-YYA-OH] (H-RRRPPPPYYA-OH)
cytotoxic effects (cell viability, WST-1): did not exert any cytotoxic effects
